Laboratory results published in ChEMBL document CHEMBL2311466, “Synthesis and antibacterial and antifungal evaluation of some chalcone based sulfones and bisulfones” (2013).
Values after ≈ are worked out from the molar mass of the structure shown.

What was measured:
[1] = tested on: Candida albicans; assay: Antifungal activity against Candida albicans after 12 to 18 hrs by broth microdilution method; format: functional
Procedure, shortened: (§1)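 Clinical isolate from a medical college microbiology department, subcultured on Sabouraud dextrose agar at 37 °C for 48–72 h. Liquid culture was grown in yeast/peptone/D-glucose medium for 12–18 h at 37 °C, then diluted by OD600 to 10⁴ cfu/100 per well. Compounds were made as a 10 mg/ml DMSO stock and a 1 mg/ml methanol working solution. Twofold serial dilutions ran across 10 wells, in triplicate, per NCCLS micro-well dilution. MIC was the lowest concentration with no visible growth.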

[2] = tested on: Aspergillus niger; assay: Antifungal activity against Aspergillus niger after 12 to 18 hrs by broth microdilution method; format: functional; procedure, shortened: as §1
[3] = tested on: Candida albicans; assay: Antifungal activity against Candida albicans after 12 to 18 hrs by micro-well dilution method; format: functional
Procedure, shortened: (§2)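 Broth micro-well dilution per NCCLS, in triplicate. Compounds were stocked at 10 mg/ml in DMSO and diluted to a 1 mg/ml working solution in methanol. Two-fold serial dilutions ran across 10 wells of medium. Clinical isolates were subcultured on Sabouraud dextrose agar at 37 °C for 48-72 h. Cultures were grown in yeast/peptone/D-glucose medium for 12-18 h at 37 °C and sized by OD600 to 10⁴ cfu per well. MIC is the lowest concentration with no visible growth. Amphotericin-B and nystatin served as reference drugs.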

[4] = tested on: Staphylococcus aureus; assay: Antimicrobial activity against Staphylococcus aureus after 12 to 18 hrs by micro-well dilution method; format: functional
Procedure, shortened: (§3)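 Clinical isolates were tested by broth micro-well dilution per NCCLS, in triplicate. Stocks were 10 mg/ml in DMSO, with a 1 mg/ml working solution in methanol. Two-fold serial dilutions ran across 10 wells. Cultures were grown to log phase in Luria Bertani or nutrient broth for 12-18 h at 37 °C and adjusted by OD600 to 10⁷ cfu per well. MIC is the lowest concentration preventing visible growth. Ampicillin and kanamycin served as reference drugs.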

[5] = tested on: Salmonella typhimurium; assay: Antimicrobial activity against Salmonella typhimurium after 12 to 18 hrs by micro-well dilution method; format: functional, Salmonella enterica subsp. enterica serovar Typhimurium; details: Salmonella enterica; procedure, shortened: as §3
[6] = tested on: Aspergillus niger; assay: Antifungal activity against Aspergillus niger after 12 to 18 hrs by micro-well dilution method; format: functional; procedure, shortened: as §2
[7] = tested on: Pseudomonas aeruginosa; assay: Antimicrobial activity against Pseudomonas aeruginosa after 12 to 18 hrs by micro-well dilution method; format: functional; procedure, shortened: as §3
[8] = tested on: Bacillus subtilis; assay: Antimicrobial activity against Bacillus subtilis after 12 to 18 hrs by micro-well dilution method; format: functional; procedure, shortened: as §3

Molecule | MIC [1] [µg/mL] | MIC [2] [µg/mL] | MIC [3] [µg/mL] | MIC [4] [µg/mL] | MIC [5] [µg/mL] | MIC [6] [µg/mL] | MIC [7] [µg/mL] | MIC [8] [µg/mL]
NYSTATIN | 7.81 | 7.81 | – | – | – | – | – | –
Cc1ccc(C(CC(=O)CC(c2ccc(C)cc2)S(=O)(=O)c2ccccc2)S(=O)(=O)c2ccccc2)cc1 (stereo not drawn) | – | – | 1.95 (≈ 3.57 µM) | 62.5 (≈ 114 µM) | 31.2 (≈ 57.2 µM) | 31.2 (≈ 57.2 µM) | 62.5 (≈ 114 µM) | 62.5 (≈ 114 µM)
O=C(CC(c1ccc(Cl)cc1)S(=O)(=O)c1ccccc1)CC(c1ccc(Cl)cc1)S(=O)(=O)c1ccccc1 (stereo not drawn) | – | – | 1.95 (≈ 3.32 µM) | 250 (≈ 425 µM) | 15.6 (≈ 26.6 µM) | 125 (≈ 213 µM) | 250 (≈ 425 µM) | 31.2 (≈ 53.2 µM)
O=C(CC(c1ccccc1)S(=O)(=O)c1ccccc1)c1ccc(Br)cc1 (stereo not drawn) | – | – | 125 (≈ 291 µM) | 125 (≈ 291 µM) | 250 (≈ 582 µM) | 62.5 (≈ 146 µM) | 62.5 (≈ 146 µM) | 62.5 (≈ 146 µM)
O=C(CC(c1ccc(Cl)cc1)S(=O)(=O)c1ccccc1)c1ccccc1 (stereo not drawn) | – | – | 1.95 (≈ 5.07 µM) | 125 (≈ 325 µM) | 125 (≈ 325 µM) | 125 (≈ 325 µM) | 62.5 (≈ 162 µM) | 62.5 (≈ 162 µM)
COc1ccc(C(CC(=O)CC(c2ccc(OC)cc2)S(=O)(=O)c2ccccc2)S(=O)(=O)c2ccccc2)cc1 (stereo not drawn) | – | – | 125 (≈ 216 µM) | 250 (≈ 432 µM) | 62.5 (≈ 108 µM) | 125 (≈ 216 µM) | 125 (≈ 216 µM) | 31.2 (≈ 54 µM)
O=C(CC(c1ccccc1)S(=O)(=O)c1ccccc1)c1ccccc1 (stereo not drawn) | – | – | 3.9 (≈ 11.1 µM) | 62.5 (≈ 178 µM) | 1.95 (≈ 5.56 µM) | 7.81 (≈ 22.3 µM) | 125 (≈ 357 µM) | 31.2 (≈ 89.2 µM)
C[C@@H]1[C@H](O)[C@@H](C)/C=C/C=C/C=C/C=C/C=C/C=C/C=C/[C@H](O[C@@H]2O[C@H](C)[C@@H](O)[C@H](N)[C@@H]2O)C[C@@H]2O[C@](O)(C[C@@H](O)C[C@@H](O)[C@H](O)CC[C@@H](O)C[C@@H](O)CC(=O)O[C@H]1C)C[C@H](O)[C@H]2C(=O)O [AMPHOTERICIN B] | 15.6 (≈ 16.9 µM) | 500 (≈ 541 µM) | – | – | – | – | – | –
COc1ccc(C(CC(=O)c2ccc(Br)cc2)S(=O)(=O)c2ccccc2)cc1OC (stereo not drawn) | – | – | 15.6 (≈ 31.9 µM) | 62.5 (≈ 128 µM) | 1.95 (≈ 3.98 µM) | 15.6 (≈ 31.9 µM) | 62.5 (≈ 128 µM) | 62.5 (≈ 128 µM)
O=C(CC(c1cccc([N+](=O)[O-])c1)S(=O)(=O)c1ccccc1)c1ccc(Cl)cc1 (stereo not drawn) | – | – | 1.95 (≈ 4.54 µM) | 125 (≈ 291 µM) | 62.5 (≈ 145 µM) | 62.5 (≈ 145 µM) | 62.5 (≈ 145 µM) | 62.5 (≈ 145 µM)
CC1(C)S[C@@H]2[C@H](NC(=O)[C@H](N)c3ccccc3)C(=O)N2[C@H]1C(=O)O [AMPICILLIN] | – | – | – | 500 (≈ 1430 µM) | 125 (≈ 358 µM) | – | 125 (≈ 358 µM) | 250 (≈ 715 µM)
COc1cc(C(CC(=O)c2ccc(Br)cc2)S(=O)(=O)c2ccccc2)cc(OC)c1OC (stereo not drawn) | – | – | 3.9 (≈ 7.51 µM) | 125 (≈ 241 µM) | 1.95 (≈ 3.75 µM) | 7.81 (≈ 15 µM) | 125 (≈ 241 µM) | 31.2 (≈ 60.2 µM)
O=C(CC(c1ccc(Cl)cc1)S(=O)(=O)c1ccccc1)c1ccc(Cl)cc1 (stereo not drawn) | – | – | 31.2 (≈ 74.5 µM) | 250 (≈ 596 µM) | 125 (≈ 298 µM) | 15.6 (≈ 37.2 µM) | 125 (≈ 298 µM) | 15.6 (≈ 37.2 µM)
NC[C@H]1O[C@H](O[C@H]2[C@H](O)[C@@H](O[C@H]3O[C@H](CO)[C@@H](O)[C@H](N)[C@H]3O)[C@H](N)C[C@@H]2N)[C@H](O)[C@@H](O)[C@@H]1O [KANAMYCIN] | – | – | – | 500 (≈ 1030 µM) | 15.6 (≈ 32.2 µM) | – | 250 (≈ 516 µM) | 7.81 (≈ 16.1 µM)
O=C(CC(c1ccccc1)S(=O)(=O)c1ccccc1)CC(c1ccccc1)S(=O)(=O)c1ccccc1 (stereo not drawn) | – | – | 250 (≈ 482 µM) | 62.5 (≈ 121 µM) | 250 (≈ 482 µM) | 125 (≈ 241 µM) | 62.5 (≈ 121 µM) | 125 (≈ 241 µM)
